Results taken from ChEMBL document CHEMBL1122443, “Synthesis and antitumor evaluation of selected 5,6-disubstituted 1(2)H-indazole-4,7-diones” (1983).

Assays:
Format in all cases: functional
Mus musculus [1] = assay: Antitumor activity in CF1 mice bearing Ehrlich ascites carcinoma measured as percentage inhibition at 5 mg/kg
Outline: (§1)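 Ehrlich ascites model in male CF1 mice (22–25 g): 2 × 10⁶ cells ip on day 0, ip dosing days 1–8, kill on day 9. Percent inhibition = 100 − [(treated volume × treated ascrit)/(control volume × control ascrit)]. Greater than 80% was taken as significant. Vehicle was 0.05% Tween 80, alone or with 5% absolute EtOH. 6-Mercaptopurine was the positive control.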

Mus musculus [2] = assay: Antitumor activity in CF1 mice bearing Ehrlich ascites carcinoma measured as percentage inhibition at 6 mg/kg; outline: as §1
Mus musculus [3] = assay: Antitumor activity in CF1 mice bearing Ehrlich ascites carcinoma measured as ascites volume at 5 mg/kg
Outline: (§2)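 Male CF1 mice (22–25 g) received 2 × 10⁶ Ehrlich carcinoma cells ip on day 0. Dosing was ip daily on days 1–8, with sacrifice on day 9. Ascites fluid volume per mouse and ascrit (packed cell volume) were measured for each group. Vehicle was 0.05% Tween 80, or 5% absolute EtOH in 0.05% Tween 80, used for both compound and control. 6-Mercaptopurine was the positive control.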

Mus musculus [4] = assay: Antitumor activity in CF1 mice bearing Ehrlich ascites carcinoma measured as ascites volume at 6 mg/kg; outline: as §2
Mus musculus [5] = assay: Average days survived for treated / average days survived for control at 0.5 (mg/kg); 10.5/9.2
Mus musculus [6] = assay: Average days survived for treated / average days survived for control at 1 (mg/kg); 11/9.2
Mus musculus [7] = assay: Average days survived for treated / average days survived for control at 10 (mg/kg); 12.6/9.2
Mus musculus [8] = assay: Average days survived for treated / average days survived for control at 15 (mg/kg); 9.2/9.2
Mus musculus [9] = assay: Average days survived for treated / average days survived for control at 20 (mg/kg); 3.6/9.2
Mus musculus [10] = assay: Average days survived for treated / average days survived for control at 5 (mg/kg); 10.9/9.2
Mus musculus [11] = assay: Antitumor activity in CF1 mice bearing Ehrlich ascites carcinoma measured as survivors on day 9 at 5 mg/kg; 5/5
Mus musculus [12] = assay: Antitumor activity in CF1 mice bearing Ehrlich ascites carcinoma measured as survivors on day 9 at 6 mg/kg; 5/6
Mus musculus [13] = assay: Antitumor activity in CF1 mice bearing Ehrlich ascites carcinoma measured as percent ascrit packed cell volume at 5 mg/kg; outline: as §2
Mus musculus [14] = assay: Antitumor activity in CF1 mice bearing Ehrlich ascites carcinoma measured as percent ascrit packed cell volume at 6 mg/kg; outline: as §2
Mus musculus [15] = assay: Anti tumor activity in mice bearing lymphocytic leukemia P-388 at 0.5 mg/kg
Outline: (§3)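 Male BDF1 mice (20–23 g) were inoculated ip with 1 × 10⁶ P-388 leukemia cells on day 0. Compound was given ip once daily on days 1–14 in 0.05% Tween 80 vehicle, with a vehicle control group and 5-fluorouracil as positive control. Activity was scored as % T/C, average days survived treated/control, with >125% taken as significant.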

Mus musculus [16] = assay: Anti tumor activity in mice bearing lymphocytic leukemia P-388 at 1 mg/kg; outline: as §3
Mus musculus [17] = assay: Anti tumor activity in mice bearing lymphocytic leukemia P-388 at 10 mg/kg
Outline: (§4)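 Male BDF1 mice (20–23 g) inoculated ip with 1 × 10⁶ P-388 lymphocytic leukemia cells on day 0. Test agents were given ip once daily on days 1–14, with 0.05% Tween 80 as vehicle for treated and control groups. Read-out is %T/C, the mean days survived by treated over control. Values above 125% were counted as significant. 5-Fluorouracil was the positive control.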

Mus musculus [18] = assay: Anti tumor activity in mice bearing lymphocytic leukemia P-388 at 12 mg/kg; outline: as §4
Mus musculus [19] = assay: Anti tumor activity in mice bearing lymphocytic leukemia P-388 at 15 mg/kg; outline: as §4
Mus musculus [20] = assay: Anti tumor activity in mice bearing lymphocytic leukemia P-388 at 20 mg/kg; outline: as §4
Mus musculus [21] = assay: Anti tumor activity in mice bearing lymphocytic leukemia P-388 at 5 mg/kg; outline: as §3
Mus musculus [22] = assay: Average days survived for treated / average days survived for control at 12 (mg/kg); 9/9.2
Mus musculus [23] = assay: Antitumor activity in CF1 mice bearing Ehrlich ascites carcinoma measured as percentage inhibition at 1 mg/kg
Outline: (§5)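 In the Ehrlich ascites model, male CF1 mice (22–25 g) received 2 × 10⁶ cells ip on day 0 and compound ip on days 1–8, with a vehicle of 0.05% Tween 80 ± 5% EtOH. Ascites volume and ascrit were taken on day 9. % inhibition = 100 − [(vol × ascrit, treated)/(vol × ascrit, control)], with >80% taken as significant.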

Mus musculus [24] = assay: Antitumor activity in CF1 mice bearing Ehrlich ascites carcinoma measured as percentage inhibition at 10 mg/kg; outline: as §5
Mus musculus [25] = assay: Antitumor activity in CF1 mice bearing Ehrlich ascites carcinoma measured as survivors on day 9 at 1 mg/kg; 6/6
Mus musculus [26] = assay: Antitumor activity in CF1 mice bearing Ehrlich ascites carcinoma measured as survivors on day 9 at 10 mg/kg; 5/6
Mus musculus [27] = assay: Antitumor activity in CF1 mice bearing Ehrlich ascites carcinoma measured as survivors on day 9 at 12 mg/kg; 0/6
Mus musculus [28] = assay: Antitumor activity in CF1 mice bearing Ehrlich ascites carcinoma measured as ascites volume at 1 mg/kg
Outline: (§6)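 Ehrlich ascites cells (2 × 10⁶) were implanted ip in male CF1 mice (22–25 g) on day 0. Dosing was ip on days 1–8 in 0.05% Tween 80 or 5% EtOH/0.05% Tween 80, with vehicle controls. Mice were killed on day 9, and ascites fluid volume per mouse was measured.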

Mus musculus [29] = assay: Average days survived for treated / average days survived for control at 1 (mg/kg); 10.8/9.2
Mus musculus [30] = assay: Antitumor activity in CF1 mice bearing Ehrlich ascites carcinoma measured as percent ascrit packed cell volume at 1 mg/kg
Outline: (§7)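 CF1 male mice (22–25 g) were inoculated ip with 2 × 10⁶ Ehrlich cells on day 0 and treated ip on days 1–8 in 0.05% Tween 80 or 5% EtOH/0.05% Tween 80 vehicle. On day 9 the mice were sacrificed, and the ascrit (packed cell volume) of the ascites fluid was determined.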

Mus musculus [31] = assay: Antitumor activity in CF1 mice bearing Ehrlich ascites carcinoma measured as percent ascrit packed cell volume at 10 mg/kg; outline: as §7
Mus musculus [32] = assay: Antitumor activity in CF1 mice bearing Ehrlich ascites carcinoma measured as ascites volume at 10 mg/kg; outline: as §6
Mus musculus [33] = assay: Antitumor activity in CF1 mice bearing Ehrlich ascites carcinoma measured as survivors on day 9 at 3 mg/kg; 3/6
Mus musculus [34] = assay: Antitumor activity in CF1 mice bearing Ehrlich ascites carcinoma measured as ascites volume at 3 mg/kg; outline: as §2
Mus musculus [35] = assay: Average days survived for treated / average days survived for control at 1 (mg/kg); 10.2/9.2
Mus musculus [36] = assay: Antitumor activity in CF1 mice bearing Ehrlich ascites carcinoma measured as percentage inhibition at 3 mg/kg; outline: as §1
Mus musculus [37] = assay: Antitumor activity in CF1 mice bearing Ehrlich ascites carcinoma measured as percent ascrit packed cell volume at 3 mg/kg; outline: as §2

O=C1C(Cl)=C(Cl)C(=O)c2[nH]ncc21
inhibition in vivo at 5 mg/kg (Mus musculus [1]): 98.6% | inhibition in vivo at 6 mg/kg (Mus musculus [2]): 85.4% | ascites volume (Mus musculus [3]): 0.48 ml mouse-1 | ascites volume (Mus musculus [4]): 0.6 ml mouse-1 | Average survival (days) (Mus musculus [5]): 10.5 | Average survival (days) (Mus musculus [6]): 11 | Average survival (days) (Mus musculus [7]): 12.6 | Average survival (days) (Mus musculus [8]): 9.2 | Average survival (days) (Mus musculus [9]): 3.6 | Average survival (days) (Mus musculus [10]): 10.9 | Survivors (Mus musculus [11]): 5 | Survivors (Mus musculus [12]): 5 | packed cell volume (Mus musculus [13]): 4.5% | packed cell volume (Mus musculus [14]): 24.1% | T/C (Mus musculus [15]): 114% | T/C (Mus musculus [16]): 120% | T/C (Mus musculus [17]): 137% | T/C (Mus musculus [18]): 98% | T/C (Mus musculus [19]): 104% | T/C (Mus musculus [20]): 39% | T/C (Mus musculus [21]): 118% | Average survival (days) (Mus musculus [22]): 9

Cn1cc2c(n1)C(=O)C(Cl)=C(N1CC1)C2=O
inhibition in vivo at 5 mg/kg (Mus musculus [1]): 83.7% | inhibition in vivo at 1 mg/kg (Mus musculus [23]): 72.9% | inhibition in vivo at 10 mg/kg (Mus musculus [24]): 96.3% | Survivors (Mus musculus [25]): 6 | Survivors (Mus musculus [26]): 5 | Survivors (Mus musculus [27]): 0 | ascites volume (Mus musculus [28]): 0.8 ml mouse-1 | ascites volume (Mus musculus [3]): 0.7 ml mouse-1 | Average survival (days) (Mus musculus [29]): 10.8 | Survivors (Mus musculus [11]): 5 | packed cell volume (Mus musculus [30]): 12.7% | packed cell volume (Mus musculus [31]): 8.4% | packed cell volume (Mus musculus [13]): 36.2% | T/C (Mus musculus [16]): 117% | ascites volume (Mus musculus [32]): 0.44 ml mouse-1

Cc1noc2c1C(=O)C(Cl)=C(Cl)C2=O
inhibition in vivo at 5 mg/kg (Mus musculus [1]): 100% | Survivors (Mus musculus [33]): 3 | ascites volume (Mus musculus [34]): 0 ml mouse-1 | ascites volume (Mus musculus [3]): 0 ml mouse-1 | Average survival (days) (Mus musculus [35]): 10.2 | Survivors (Mus musculus [11]): 5 | inhibition in vivo at 3 mg/kg (Mus musculus [36]): 100% | packed cell volume (Mus musculus [37]): 0% | packed cell volume (Mus musculus [13]): 0% | T/C (Mus musculus [16]): 111%
